Bioassay records: PubChem, several laboratories
Most compounds without a hit are left out; they make up all but 2% or so of the library.
PPC-1+TRAIL kill: PPC-1 cancer cell killing with TRAIL present. 220,000 tested, 0.41% active. PPC-1 cells + TRAIL, ATPLite viability luminescence. AID 1443. cell killing (% activity), % at 4 µM or 5 µM;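 active = cell killing above 50% in the first pass at 4 µM, then a duplicate retest at 5 µM averaging 50% or more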;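 also: plate controls were cells with TRAIL plus DMSO for no effect and medium-only wells lacking cells for full effect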
FLuc act counter: firefly luciferase counter-screen for stimulation assays | P08659 | 200,000 tested, under 10 active | activation factor at 10 µM | ATPlite luciferase biochemical, luminescence, 10 min; 0 = ATP-free wells, 1 = DMSO control;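 active = luciferase activation factor, scaled between plate controls, of at least 2 with compound at 10 µM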
Target sequence (P08659 whole entry, looked up): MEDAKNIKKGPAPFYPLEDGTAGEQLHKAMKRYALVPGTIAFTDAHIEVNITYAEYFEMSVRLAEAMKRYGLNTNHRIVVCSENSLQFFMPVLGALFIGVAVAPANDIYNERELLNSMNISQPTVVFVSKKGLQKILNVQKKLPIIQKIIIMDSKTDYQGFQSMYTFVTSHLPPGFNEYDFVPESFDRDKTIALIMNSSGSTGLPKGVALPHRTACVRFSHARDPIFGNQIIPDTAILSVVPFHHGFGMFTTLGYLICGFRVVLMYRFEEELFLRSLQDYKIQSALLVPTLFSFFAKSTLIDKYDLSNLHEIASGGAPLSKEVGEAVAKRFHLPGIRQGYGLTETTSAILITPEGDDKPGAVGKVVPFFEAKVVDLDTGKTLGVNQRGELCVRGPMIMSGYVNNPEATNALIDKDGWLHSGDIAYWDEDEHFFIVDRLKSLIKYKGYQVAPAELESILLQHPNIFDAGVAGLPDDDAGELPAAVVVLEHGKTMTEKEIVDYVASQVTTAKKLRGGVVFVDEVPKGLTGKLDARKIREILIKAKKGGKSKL
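Assay system: Luciferase/luciferin reagent mix; Medium: PBS as buffer for the ATP substrate; Dosing: test compounds dosed from 2 mM stocks in 100% DMSO; Times: 10 min, room temperature; Signal: luminescence from luciferase reaction; Read-out: luciferase activation; Controls: No-ATP low control, compound-free enzyme-plus-ATP high control.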
FLuc inhib CS: Photinus pyralis luciferase inhibition counter-screen; ATPLite firefly luciferase biochemical luminescence, 10 min; inhibition, % at 10 µM; 200,000 tested, 1.5% active; AID 1006;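 active = inhibition above about 50% when tested at 10 µM, limit read from the data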
TRAIL sens C8: caspase-8 TRAIL sensitization; NB7+C8 cells + TRAIL, ATPlite viability luminescence; inhibition (viability loss, TRAIL sensitization), % at 10 µM; 360,000 tested, 1% active; AID 624354;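 active = compounds causing at least 50% loss of cell viability in the single-dose screen, relative to plate controls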
HSP90 inh: blocks HSP90-mediated luciferase refolding in reticulocyte lysate; Rabbit reticulocyte lysate, luciferase refolding luminescence, 3 h; inhibition, % at 5.6 µM; 290,000 tested, 0.91% active; AID 1789;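 active = inhibition above the screen-wide mean plus 3 SD, computed separately per campaign, cut at about 16% in these data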;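 also: 0% = DMSO wells and 100% = 60 µM geldanamycin wells; inhibitors lower the luminescence because luciferase stays unfolded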
PPC1 cytotox: kills PPC-1 cells. shares compounds with PPC-1+TRAIL kill. PPC-1 viability, ATPlite luminescence, overnight. cytotoxicity, % at 5 µM. 1,200 tested, 50% active. AID 1447;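 active = reconfirmed compounds whose average cytotoxicity reaches 50% or more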;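 also: 0% = DMSO-treated cells and 100% = wells holding medium but no cells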
* = called active by the depositor; x = no result given.

SMILES | PPC-1+TRAIL kill | FLuc act counter | FLuc inhib CS | TRAIL sens C8 | HSP90 inh | PPC1 cytotox
COC(=O)c1ccc(C(=O)N2CCCC(Nc3ccc(F)c(F)c3)C2)cc1 (centres undefined) | x | x | x | -3 | -2 | x
C#CC(=O)N(c1cc(OC)ccc1OC)C(C(=O)NC1CCCC1)c1cccs1 (centres undefined) | 98* | 1.1 | -6 | 91* | 11 | 98*
O=C(CCCN1C(=O)CCC1=O)Nc1ccc2c(c1)OCO2 | 8 | 1 | 2 | -2 | 6 | 9
Cc1cc(NC(=O)/C=C/c2ccc(F)cc2)n(-c2nc3ccccc3[nH]2)n1 | 45 | 0.6 | 44 | 44 | -3 | x
N/C(=N\OC(=O)c1cc(Cl)ccc1Cl)c1ccccn1 | 55* | 0.3 | 75* | 63* | 15 | 58*
Oc1ccccc1N=Nc1ccccc1O | 43 | 1 | 1 | 34 | -2 | 41
COc1ccc(/C=N/Nc2nncc3ccccc23)cc1 | 95* | 0 | 97* | 91* | 1 | 95*
NC(=O)c1ccccc1N/C=C/C(=O)c1ccc(Cl)cc1Cl | 81* | 0 | 96* | 90* | 12 | 81*
COC(=O)C1=C(N)Oc2cc(C)n(CCc3ccccc3)c(=O)c2C1c1cccnc1 (centres undefined) | -3 | 1.1 | -6 | 11 | 1 | x
CCCc1nnc(SCc2ccc(OC)cc2)n1N | -2 | 1 | -1 | 1 | 10 | -16
c1ccc(Nc2ncnc3c2oc2ccccc23)cc1 | 5 | 0.9 | 7 | 18 | 1 | 1
N#C/C(=N\Nc1ccc(Cl)cc1)C(=N)N1CCCCC1 | 12 | 0.6 | 35 | 21 | 14 | x
COc1ccc(CN2C(=O)c3cccc4cccc(c34)C2c2nc3ccccc3[nH]2)cc1 (centres undefined) | x | x | x | -14 | x | x
COc1ccc(-c2ccc(SC)nn2)cc1 | 77* | 0.1 | 94* | 86* | 43* | 69*
N#CC1C=Cc2c(ccc3ccccc23)N1C(=O)c1ccccc1 (centres undefined) | x | x | x | 10 | x | x
C/C(=N\NC(=O)c1ccccc1NC(=O)c1ccc(Cl)cc1)c1ccncc1 | 97* | 0 | 98* | 94* | 52* | 97*
CC(=O)N1c2ccc(Cl)cc2C2OCCC2C1c1ccco1 (centres undefined) | 15 | x | x | -2 | -5 | x
COc1ccc2[nH]c(C(=O)O)c(CCC(=O)O)c2c1 | 1 | 1 | 0 | -9 | -2 | 14
Cc1nc2cc(-c3ccccc3)sc2c(=O)n1N | 65* | 0.1 | 89* | 76* | 49* | 64*
O=C(NCCCN1CCCC1=O)c1cccc(C(F)(F)F)c1 | 1 | 1 | -4 | -9 | 0 | -3
CCOC(=O)C1CCN(S(=O)(=O)c2ccc(NC(=O)OC)cc2)CC1 | 8 | 1.1 | -9 | 5 | 5 | 9
Cc1ccc(S(=O)(=O)Nc2ccc(C(=O)N3CCCC3)cc2)c(C)c1NS(C)(=O)=O | x | x | x | -7 | 1 | x
Cc1ccccc1C(=O)NCCCNC(=O)c1ccccc1C | x | x | x | 20 | x | x
O=C(Nc1nc2cc3c(cc2s1)OCCO3)c1ccncc1 | 38 | 0.2 | 76* | 39 | 0 | 44
CCOc1cccc(C(=O)Nc2ccccc2OC(F)F)c1 | 9 | 1 | -4 | 10 | -1 | 13
SMILES | PPC-1+TRAIL kill | FLuc act counter | FLuc inhib CS | TRAIL sens C8 | HSP90 inh | PPC1 cytotox
CC1=C(C(=O)N2CCOCC2)CC(CC(=O)NC2CCCCC2)C(=O)N1Cc1ccccc1 (centres undefined) | x | x | x | -11 | x | x
CC(C)(C)c1ccc(C(=O)N2CCC2(C)C(=O)Nc2cccc(C#N)c2)cc1 (centres undefined) | x | x | x | 5 | x | x
On1onc2c3cc(-c4ccccc4)nc3ccc21 | 24 | 1 | -5 | 3 | 0 | 18
CC(=O)Nc1ccc(CN(C)c2c(C)nc3ccc(C(=O)NCCCn4ccnc4)cn23)cc1 | x | x | x | 5 | x | x
COc1cccc2c1C(=O)O/C2=C/c1ccc2c(c1)OCO2 | 38 | 0.2 | 85* | 63* | 0 | 41
C(=N\Nc1nc2ccccc2[nH]1)/c1ccccc1 | x | 0.7 | 34 | 4 | -1 | x
Cc1cnc(NC(=O)c2sc3ccccc3c2Cl)s1 | 70* | 0.1 | 93* | 82* | 5 | 68*
O=C(Nc1cccc(C(F)(F)F)c1)C1Cc2c(-c3ccccc3)ccnc2O1 (centres undefined) | x | x | x | -3 | x | x
C/C(=N\NC(=O)COc1ccc(C(C)(C)C)cc1)c1cc2ccccc2o1 | 77* | 0.1 | 94* | 84* | 1 | 77*
O=C(O)c1ccc2c(c1)C(=O)N(c1cccc(-c3nc4ccccc4s3)c1)C2=O | 39 | 0.7 | 34 | 49 | -3 | 37
CC(=O)Cc1nnn(-c2cc(C)on2)n1 | 27 | x | x | x | 7 | x
CCOC(=O)c1sc(NC(=O)CSc2nnnn2-c2ccccc2)nc1C | -17 | 1 | -4 | 10 | -2 | x
CCN(CC(=O)NCc1ccc(F)cc1)C(=O)C1CCN(C(=O)Nc2ccccc2)CC1 | 7 | 1 | 1 | -8 | 2 | 7
CN(C)c1ccc(/C=C2\CCC/C(=C\c3ccccc3)C2=O)cc1 | 6 | 1 | 4 | 18 | -4 | x
COc1cc(C(=O)C(=O)N2CCN(c3ccccc3)CC2)cc(OC)c1OC | x | x | x | 3 | x | x
Oc1ccc(N=Nc2ccc3c(c2)OCO3)c2ccccc12 | 34 | x | x | x | 1 | 32
Nc1nc(CCl)nc(Nc2ccc3ccccc3c2)n1 | 96* | x | x | 95* | 1 | 95*
O=C1/C(=C/c2cccnc2)CC/C1=C\c1cccnc1 | -6 | 0.7 | 33 | 17 | 0 | x
Cc1ccc2oc(-c3ccco3)nc2c1 | -2 | 0.5 | 48 | 4 | -3 | x
COc1cccc(-c2nnc(Nc3nc4c(F)cccc4s3)o2)c1 | 44 | 0.1 | 88* | 71* | -1 | 48
CC1CCc2c(sc(/N=C/c3ccco3)c2C(N)=O)C1 (centres undefined) | 49 | x | x | 63* | 5 | 49
COc1ccc(NC(=O)c2nc3ccccc3s2)cc1 | 36 | 0.4 | 61* | 46 | 13 | 39
Cc1nc(-c2ccccc2)sc1-c1ccn[nH]1 | 27 | 0.3 | 70* | 34 | 7 | x
COc1ccc(NC(=O)CN2CCN(CC(=O)Nc3cc(OC)cc(OC)c3)CC2)cc1 | -2 | 1 | 2 | 5 | x | 4
Fc1ccc(Cn2c(-c3cscn3)nc3ccccc32)c(Cl)c1 | -3 | 1 | -5 | -10 | 2 | 10
Cc1cc(=O)[nH]c(N=N/C(=N/Nc2ccccc2C)c2ccccc2)n1 | 42 | 0.9 | 10 | 2 | 7 | 36
Cc1ccc(O)c(N/C=C/C(=O)c2ccc(F)cc2)c1 | x | x | x | 60* | 6 | x
Cc1cccc2nc(=S)n(C(=O)c3ccco3)n12 | 43 | 0.2 | 85* | 54* | 0 | 49
C(=N\Nc1nc2ccccc2s1)/c1ccccn1 | 69* | x | x | x | 86* | 73*
N#Cc1cccc(C=C(C(=O)c2ccccc2)c2ccccc2)c1 | x | x | x | 3 | x | x
